Consider 10 compounds from ChEMBL document CHEMBL2010640, “Perturbing pro-survival proteins using quinoxaline derivatives: a structure-activity relationship study” (Bioorg Med Chem, 2012).

The test system of experiment [1] is HeLa. Put plainly: Induction of apoptosis in human HeLa cells overexpressing Bad3SA at 10 uM after 12 hrs by Hoechst staining. Type of experiment: functional, cell-based. In outline: (§1)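 Doxycycline-inducible HeLa lines (Dox-GFP, Dox-Noxa, Dox-Bad3SA) induced with doxycycline (1 μg/mL) for 3 h, then treated for a further 12 h; ABT-737 tested at 1 μM, other compound at 10 μM, DMSO vehicle. Cells fixed and Hoechst-stained; condensed nuclei counted to give percent cell death.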

Experiment [2] has as its target Induced myeloid leukemia cell differentiation protein Mcl-1 (Homo sapiens) (UniProt Q07820). Put plainly: Inhibition of Mcl-1 in human HeLa cells overexpressing Bad3SA assessed as increase in caspase3/7 activity at 50 uM after 6 hrs by luminescence analysis. The format is cell-based. In outline: (§2)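 Dox-Bad3SA HeLa cells (Bad3SA expressed under doxycycline control) exposed to compound for 6 h, with doxycycline or without it. Caspase 3/7 activity read as Caspase-Glo luminescence 1 h after adding reagent. Raw luminescence was normalized to alamarBlue fluorescence to correct for cell number.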

For experiment [3] the target is unchanged. Put plainly: Inhibition of Mcl-1 in doxycyclin-stimulated human HeLa cells overexpressing Bad3SA assessed as increase in caspase3/7 activity at 50 uM after 6 hrs by luminescence analysis. Type of experiment: cell-based. In outline: as §2
Experiment [4] relates to HeLa. Put plainly: Induction of apoptosis in human HeLa cells assessed as caspase activation at 1 uM by Hoechst staining. Type of experiment: functional, cell-based. In outline:
(§3)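 HeLa cells, 2000 cells/well, treated 6 h (ABT-737 1 μM; other compounds 10 μM, alone or combined); Caspase-Glo 3/7 reagent added, luminescence read after 1 h, RLU normalized to alamarBlue fluorescence. Separately, cell death across doses of the combination scored by Hoechst staining.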

For experiment [5], the target named is Bcl-2-like protein 1 (Homo sapiens) (UniProt Q07817). Put plainly: Induction of Bcl-xL-mediated apoptosis in doxycyclin-stimulated human HeLa cells overexpressing Noxa at 10 uM after 12 hrs by Hoechst staining. The format is cell-based. An outline of the steps:
as §1

Experiment [6] deals with HeLa. Put plainly: Induction of apoptosis in human HeLa cells assessed as decrease in Mcl-1 level after 12 hrs by Western blot analysis. (Immunoblotting shows a protein as a band on a membrane.)
For experiment [7], the system named is HeLa. Put plainly: Induction of apoptosis in human HeLa cells expressing Bcl-xL assessed as decrease in Mcl-1 level at 1 to 10 uM by Western blot analysis. The conditions noted are these: TDE = time-dependent effect. The format is functional, cell-based. In outline: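 HeLa cells exposed to 1, 5 or 10 μM for 12 h (dose response), and Bcl-xL-overexpressing HeLa cells exposed to 10 μM for 3, 6 or 12 h (time course); lysates resolved by SDS-PAGE and blotted for Mcl-1, Bcl-xL and Bcl-2, actin as loading control, DMSO vehicle.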

Experiment [8] concerns the target Induced myeloid leukemia cell differentiation protein Mcl-1 (Homo sapiens) (UniProt Q07820). Put plainly: Induction of Mcl-1-mediated apoptosis in doxycyclin-stimulated human HeLa cells expressing GFP at 10 uM after 12 hrs by Hoechst staining. Type of experiment: cell-based. An outline of the steps:
as §1

For experiment [9], the system named is HeLa. Put plainly: Induction of apoptosis in human HeLa cells assessed as caspase activation at 1 to 10 uM by Hoechst staining. The format is functional, cell-based. An outline of the steps: as §3
For experiment [10], the target named is Induced myeloid leukemia cell differentiation protein Mcl-1 (Homo sapiens) (UniProt Q07820). Put plainly: Induction of Mcl-1-mediated apoptosis in doxycyclin-stimulated human HeLa cells overexpressing Bad3SA at 10 uM after 12 hrs by Hoechst staining. Type of experiment: cell-based. In outline: as §1
Experiment [11] deals with HeLa. Put plainly: Induction of apoptosis in human HeLa cells assessed as decrease in XIAP expression at 10 uM by Western blot analysis. The format is functional, cell-based. An outline of the steps:
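HeLa cells treated 24 h, media and trypsinized cells pooled, lysed in RIPA buffer (pH 8.0); SDS-PAGE and Western blot for XIAP, α-tubulin as loading control.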

The source made the active and inactive calls. The rule behind the calls is not given here.

Chain of Induced myeloid leukemia cell differentiation protein Mcl-1 (Homo sapiens) (Q07820 whole entry): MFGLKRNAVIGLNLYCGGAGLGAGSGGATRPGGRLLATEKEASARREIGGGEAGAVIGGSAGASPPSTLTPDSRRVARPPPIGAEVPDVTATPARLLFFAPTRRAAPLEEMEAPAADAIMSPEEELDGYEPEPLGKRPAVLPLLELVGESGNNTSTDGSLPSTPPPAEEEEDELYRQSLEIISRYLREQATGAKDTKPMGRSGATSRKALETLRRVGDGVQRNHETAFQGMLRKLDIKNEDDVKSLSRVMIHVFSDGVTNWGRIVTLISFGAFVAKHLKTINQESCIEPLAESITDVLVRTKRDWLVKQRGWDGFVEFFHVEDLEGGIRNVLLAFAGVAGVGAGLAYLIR
Chain of Bcl-2-like protein 1 (Homo sapiens) (Q07817 whole entry): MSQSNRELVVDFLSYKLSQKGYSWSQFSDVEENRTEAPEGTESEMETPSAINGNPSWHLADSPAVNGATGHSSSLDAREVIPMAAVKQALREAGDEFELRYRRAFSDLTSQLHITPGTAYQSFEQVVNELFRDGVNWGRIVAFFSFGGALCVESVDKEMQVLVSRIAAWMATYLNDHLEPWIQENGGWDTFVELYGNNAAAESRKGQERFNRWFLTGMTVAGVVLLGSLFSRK

On to `O=C(Nc1ccc(Br)cc1)Nc1ccc2nc(-c3ccccn3)c(-c3ccccn3)nc2c1`, for which the result with HeLa [1] was inactive.

Consider `O=C(Nc1ccc(Br)cc1)Nc1ccc2nc(-c3cccs3)c(-c3cccs3)nc2c1`, for which the result with HeLa [1] was inactive.

On to `CC[C@@]1(O)C(=O)OCc2c1cc1n(c2=O)Cc2cc3ccccc3nc2-1`, for which the inhibition result in [2] was “inactive”. Besides, the inhibition result in experiment [3] was “Active”.

Take `O=C(Nc1cccc(Br)c1)Nc1ccc2nc(-c3ccco3)c(-c3ccco3)nc2c1`: the result in the experiment on HeLa [1] was Active.

With `CN(C)CC[C@H](CSc1ccccc1)Nc1ccc(S(=O)(=O)NC(=O)c2ccc(N3CCN(Cc4ccccc4-c4ccc(Cl)cc4)CC3)cc2)cc1[N+](=O)[O-]`, the result in the experiment on HeLa [4] was inactive.

With `O=C(Nc1ccc(Br)cc1)Nc1ccc2nc(-c3ccccc3)c(-c3ccccc3)nc2c1`, in the experiment on HeLa [1], the result was Active.

For `O=C(Nc1ccc(Br)cc1)Nc1ccc2nc(-c3ccco3)c(-c3ccco3)nc2c1`, the outcome (in experiment [5]; in [8]; with HeLa [9]) was inactive. Moreover, the Activity result in the experiment with HeLa [6] was “Dose-dependent effect”; with HeLa [7] it was “tde”. Moreover, the outcome (with HeLa [1]; in experiment [10]; in the experiment on HeLa [11]) was Active.

As for `O=C(Nc1ccccc1)Nc1ccc2nccnc2c1`, the outcome with HeLa [1] was inactive.

Regarding `Cc1nc2ccc(NC(=O)Nc3ccc(Br)cc3)cc2nc1C`, the result in the experiment with HeLa [1] and in the experiment on HeLa [9] was inactive.

Regarding `O=C(Nc1ccc2nc(-c3ccco3)c(-c3ccco3)nc2c1)Nc1ccccc1Br`, the result in the experiment on HeLa [1] was inactive.
